Published values from different studies.
Target: Homeodomain-interacting protein kinase 4 (HIPK4, Homo sapiens, UniProt Q8NE63)
Sequence (Q8NE63 1-616, as in one of the studies): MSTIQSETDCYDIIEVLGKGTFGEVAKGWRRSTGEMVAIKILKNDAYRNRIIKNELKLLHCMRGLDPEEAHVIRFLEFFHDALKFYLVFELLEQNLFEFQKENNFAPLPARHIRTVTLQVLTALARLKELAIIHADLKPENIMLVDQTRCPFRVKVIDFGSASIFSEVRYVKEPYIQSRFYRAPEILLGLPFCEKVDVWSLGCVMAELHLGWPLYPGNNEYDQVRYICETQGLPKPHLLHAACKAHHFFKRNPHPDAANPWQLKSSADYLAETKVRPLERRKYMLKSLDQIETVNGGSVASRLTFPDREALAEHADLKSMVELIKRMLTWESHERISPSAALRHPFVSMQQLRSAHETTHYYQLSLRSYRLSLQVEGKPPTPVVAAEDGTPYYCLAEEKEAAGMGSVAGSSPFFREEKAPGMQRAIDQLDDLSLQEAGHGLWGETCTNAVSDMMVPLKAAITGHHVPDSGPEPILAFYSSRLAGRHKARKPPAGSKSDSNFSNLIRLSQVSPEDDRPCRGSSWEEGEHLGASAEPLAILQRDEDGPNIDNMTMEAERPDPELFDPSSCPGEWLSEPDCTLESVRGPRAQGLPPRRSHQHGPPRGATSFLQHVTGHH

Compound | effect on | mode | method | tested at | measurement | result
O=c1[nH]c2ccccc2n1C1CCN(Cc2ccc(-c3[nH]c4cc5ncnc5cc4nc3-c3ccccc3)cc2)CC1 | cell-free assay | – | – | 0.5 µM | remaining signal | 99.3%
COc1ncccc1-c1cnn2ccc(N3CCN(C(=O)OC(C)C)CC3)nc12 | binding | – | competition with immobilised ligand | 1 µM | remaining binding | 99%
Cn1cncc1[C@](O)(COc1ccc(C#N)cc1-c1ccc(OC(F)(F)F)cc1)c1ccc(C#N)cc1 | cell-free assay | – | competition with immobilised ligand | 1 µM | remaining binding | 86%
Nc1ncc(-c2nc(N3CCOCC3)nc(N3CCOCC3)n2)c(C(F)F)n1 | binding | – | competition with immobilised ligand | 10 µM | remaining binding | 100%
Cn1cc(-c2cc(F)cc(N3CCn4c(cc5c4CCCC5)C3=O)c2CO)cc(Nc2ccc(N3CCN(C4COC4)CC3)cn2)c1=O | enzyme activity | inhibitor | – | 0.1 µM | inhibition | 11%
CC(C)(C)c1cc(C=C(C#N)C#N)cc(Br)c1O | enzyme activity | inhibitor | – | 0.5 µM | remaining activity | 103%
Cn1cc(-c2cccc(N3CCc4c(sc5c4CC(C)(C)C5)C3=O)c2CO)cc(Nc2ccncn2)c1=O | enzyme activity | inhibitor | – | 1 µM | inhibition | 11%
Cc1nn(C)cc1-c1nc2c(N3CCN(Cc4ccc(Cl)cc4)CC3)c(Cl)cnc2[nH]1 | binding | – | competition with immobilised ligand | 1 µM | remaining binding | 85%
